Consider four molecules from publication PMC9826267 (Chembiochem, 2022).

As usually defined, the pIC50 is the negative decadic logarithm of the IC50, by convention in mol/L.

pIC50: −log10 of the molar value.

One data set has as its target T1, GlnA4Sc (Streptomyces coelicolor, UniProt O88070).
T1 sequence (O88070 1-462): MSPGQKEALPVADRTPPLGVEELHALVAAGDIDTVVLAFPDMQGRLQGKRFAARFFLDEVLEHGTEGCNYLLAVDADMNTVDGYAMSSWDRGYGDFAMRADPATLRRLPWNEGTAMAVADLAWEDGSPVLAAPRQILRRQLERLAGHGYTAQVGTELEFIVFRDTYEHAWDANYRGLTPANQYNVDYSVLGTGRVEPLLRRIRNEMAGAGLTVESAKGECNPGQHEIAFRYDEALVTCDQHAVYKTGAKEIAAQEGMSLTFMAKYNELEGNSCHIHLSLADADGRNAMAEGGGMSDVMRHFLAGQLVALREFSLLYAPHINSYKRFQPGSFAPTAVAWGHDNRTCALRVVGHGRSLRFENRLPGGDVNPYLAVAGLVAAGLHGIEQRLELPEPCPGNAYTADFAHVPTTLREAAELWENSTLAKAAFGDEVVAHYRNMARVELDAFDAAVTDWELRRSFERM
Put plainly: GlnA4Sc enzyme activity assay. It is filed as biochemical.

Another data set has as its target GlnA1Mt (Mycobacterium tuberculosis, UniProt P9WN39). It is filed as biochemical. The conditions noted are these: at 5 mM (SI Figure 2).
A further data set relates to S. coelicolor M145. The data set is described as follows: S. coelicolor growth assay. The data set is classed as cell-based, Streptomyces coelicolor. In outline: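 S. coelicolor M145 grown in defined Evans medium with 25 mM ammonium chloride, L-glutamine or ethanolamine hydrochloride as sole nitrogen source. Test compound added at final 100, 50, 25, 12.5, 6.25, 3.125, 1.562, 0.781 or 0 μM. Cultures shaken at 180 rpm for 7 days at 30 °C. Phase-contrast images taken at x400; hyphae thickness used to quantify growth.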

GlnA1Mt, sequence (P9WN39 whole entry): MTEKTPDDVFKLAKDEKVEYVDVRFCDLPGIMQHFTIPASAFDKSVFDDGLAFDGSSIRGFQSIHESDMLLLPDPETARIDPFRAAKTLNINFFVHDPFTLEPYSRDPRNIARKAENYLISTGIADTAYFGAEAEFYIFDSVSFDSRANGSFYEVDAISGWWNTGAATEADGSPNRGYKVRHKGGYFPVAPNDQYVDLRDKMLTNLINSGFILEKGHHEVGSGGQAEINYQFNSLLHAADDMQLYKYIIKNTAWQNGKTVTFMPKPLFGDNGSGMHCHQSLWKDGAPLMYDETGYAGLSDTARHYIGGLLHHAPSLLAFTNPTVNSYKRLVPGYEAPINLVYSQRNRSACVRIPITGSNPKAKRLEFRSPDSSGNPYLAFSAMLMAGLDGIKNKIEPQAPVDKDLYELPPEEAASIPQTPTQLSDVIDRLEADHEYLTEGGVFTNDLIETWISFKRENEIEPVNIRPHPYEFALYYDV

As for `CS(=O)(CC[C@H](N)C(=O)O)=NCCO` (stereo partly drawn) [compound 8, (2S)‐2‐Amino‐4‐(N‐(2‐hydroxyethyl)‐methylsulfonimidoyl)butanoic acid], the pIC50 on GlnA4Sc was 3.18. The “Inhibition of GlnA4Sc activity (in words)” value on GlnA4Sc (Figure 1a/1b) is listed as “inhibited”. Further, the “Activity against GlnA1Mt (in words)” value at GlnA1Mt is recorded as “neither 7 b nor 8 showed activity”.

Molecule `N=S(=O)(CCCO)CC[C@H](N)C(=O)O` (stereo partly drawn) [7 b, (2S)‐2‐Amino‐4‐(3‐hydroxypropylsulfonimidoyl)butanoic acid] showed a pIC50 against GlnA4Sc of 4.91. In addition, the “Activity against GlnA1Mt (in words)” value on GlnA1Mt was “neither 7 b nor 8 showed activity”. Also, the “Hyphae thickness with additional glutamine (rescue)” value with S. coelicolor M145 (100 μM inhibitor, additional glutamine as alternative nitrogen source) came to 1.11 μm. For the same molecule, the “Non-specific toxic effects (in words)” value with S. coelicolor M145 (100 μM, glutamine rescue control experiment) is reported as “excludes any non‐specific toxic effects”. For the same molecule, the “Size of mycelial agglomerates (in words)” value in the data set with S. coelicolor M145 (lowest tested concentration 0.78 μM, ethanolamine as nitrogen source) is reported as “reduced the size of the mycelial agglomerates”.

The molecule `N=S(=O)(CCO)CC[C@H](N)C(=O)O` (stereo partly drawn) [7 a, (2S)‐2‐Amino‐4‐(2‐hydroxyethylsulfonimidoyl)butanoic acid] showed a pIC50 against GlnA4Sc of 2.66.

Molecule `N=S(=O)(CCCCO)CC[C@H](N)C(=O)O` (stereo partly drawn) [7 c, (2S)‐2‐Amino‐4‐(4‐hydroxybutylsulfonimidoyl)butanoic acid] gave a pIC50 at GlnA4Sc of 4.10.
